The results in this text go back to ChEMBL document CHEMBL2203015, “Synthesis and biological evaluation of 5-aryloxypyrazole derivatives bearing a rhodanine-3-aromatic acid as potential antimicrobial agents” (Bioorg Med Chem Lett, 2012).

The structures appear in SMILES notation. In brackets after ≈: the same amount, converted by molar mass.

Data set [1] in a line: Toxicity against human HeLa cells incubated for 48 hrs by MTT assay. It is filed as cell-based. The essentials:
(§1)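 HeLa cells kept in DMEM with 10% FBS and penicillin-streptomycin (100 U/mL) at 37 °C, 5% CO₂, split with 0.25% trypsin at 80–90% confluence. After 3 passages, about 1 × 10⁴ cells per well were seeded and left overnight to attach. Compound exposure 48 h. MTT (5 mg/mL in PBS) added for 4 h, formazan dissolved in DMSO, OD read at 570 nm.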
Background: Formazan colour is commonly taken as a measure of viable cells.

The test system of data set [2] is Staphylococcus aureus. Nature of the data set: Antibacterial activity against multidrug-resistant Staphylococcus aureus CCARM 3167 incubated for 24 hrs serial dilution method. It is filed as functional. To be noted: CCARM 3167, 24 h.
Data set [3] relates to Staphylococcus aureus. Briefly: Antibacterial activity against multidrug-resistant Staphylococcus aureus CCARM 3506 incubated for 24 hrs serial dilution method. Conditions: CCARM 3506, 24 h. Format: functional.
Data set [4] deals with Staphylococcus aureus. Briefly: Potency index, ratio of MIC for oxacillin to MIC for compound against multidrug-resistant Staphylococcus aureus CCARM 3167 incubated for 24 hrs serial dilution method. It is filed as functional.
In data set [5] the test system is HeLa. Briefly: Toxicity against human HeLa cells at 1 ug/ml incubated for 48 hrs by MTT assay. It is filed as cell-based. The method, boiled down: as §1
The next data set has as its system Escherichia coli. Briefly: Antibacterial activity against Escherichia coli 1356 incubated for 24 hrs serial dilution method. It is filed as functional. To be noted: Escherichia coli, 1356, 24 h.
Data set [6] relates to HeLa. Briefly: Toxicity against human HeLa cells at 2 ug/ml incubated for 48 hrs by MTT assay. Format: cell-based. The essentials:
as §1

For data set [7], the system named is Staphylococcus aureus. Nature of the data set: Potency index, ratio of MIC for oxacillin to MIC for compound against multidrug-resistant Staphylococcus aureus CCARM 3506 incubated for 24 hrs serial dilution method. It is filed as functional.
Data set [8] deals with Staphylococcus aureus. Nature of the data set: Antibacterial activity against quinolone-resistant Staphylococcus aureus CCARM 3519 incubated for 24 hrs serial dilution method. Format: functional. To be noted: CCARM 3519, 24 h.
For data set [9], the system named is Staphylococcus aureus. Nature of the data set: Antibacterial activity against Staphylococcus aureus KCTC 209 incubated for 24 hrs serial dilution method. It is filed as functional. Conditions: KCTC 209, 24 h.
Data set [10] relates to Staphylococcus aureus. Briefly: Potency index, ratio of MIC for norfloxacin to MIC for compound against quinolone-resistant Staphylococcus aureus CCARM 3519 incubated for 24 hrs serial dilution method. Format: functional.
The subject of data set [11] is Staphylococcus aureus. Briefly: Antibacterial activity against quinolone-resistant Staphylococcus aureus CCARM 3505 incubated for 24 hrs serial dilution method. Format: functional. To be noted: CCARM 3505, 24 h.
The test system of data set [12] is Staphylococcus aureus. Nature of the data set: Potency index, ratio of MIC for oxacillin to MIC for compound against quinolone-resistant Staphylococcus aureus CCARM 3519 incubated for 24 hrs serial dilution method. It is filed as functional.
The subject of data set [13] is Staphylococcus aureus. Briefly: Antibacterial activity against Staphylococcus aureus KCTC 503 incubated for 24 hrs serial dilution method. Format: functional. To be noted: KCTC 503, 24 h.
Data set [14] has as its system Staphylococcus aureus. Briefly: Potency index, ratio of MIC for norfloxacin to MIC for compound against multidrug-resistant Staphylococcus aureus CCARM 3506 incubated for 24 hrs serial dilution method. It is filed as functional.
Data set [15] relates to Staphylococcus aureus. Nature of the data set: Potency index, ratio of MIC for norfloxacin to MIC for compound against quinolone-resistant Staphylococcus aureus CCARM 3505 incubated for 24 hrs serial dilution method. It is filed as functional.
The subject of data set [16] is Staphylococcus aureus. Nature of the data set: Potency index, ratio of MIC for norfloxacin to MIC for compound against multidrug-resistant Staphylococcus aureus CCARM 3167 incubated for 24 hrs serial dilution method. Format: functional.
Data set [17] relates to Staphylococcus aureus. Nature of the data set: Antibacterial activity against Staphylococcus aureus RN 4220 incubated for 24 hrs serial dilution method. It is filed as functional. Conditions: RN 4220, 24 h.
Data set [18] concerns Staphylococcus aureus. Briefly: Potency index, ratio of MIC for oxacillin to MIC for compound against quinolone-resistant Staphylococcus aureus CCARM 3505 incubated for 24 hrs serial dilution method. Format: functional.

As for `Cc1nn(-c2ccccc2)c(Oc2ccc(Cl)cc2Cl)c1/C=C1\SC(=S)N([C@@H](Cc2ccccc2)C(=O)O)C1=O`, in data set [1], the IC50 at 48 h amounted to 3.54 µg/mL (≈ 5.8 µM). For the same molecule, the MIC in the data set with Staphylococcus aureus [2] was 1 µg/mL (≈ 1.64 µM); in the data set with Staphylococcus aureus [3], 1 µg/mL (≈ 1.64 µM); against Escherichia coli, greater than 64 µg/mL; against Staphylococcus aureus [8], 2 µg/mL (≈ 3.28 µM); against Staphylococcus aureus [9] it was greater than 64 µg/mL; with Staphylococcus aureus [11], 2 µg/mL (≈ 3.28 µM). Besides, the MIC is greater than 64 µg/mL against Staphylococcus aureus [13] and 2 µg/mL (≈ 3.28 µM) against Staphylococcus aureus [17]. Besides, the Ratio in the data set on Staphylococcus aureus [4] was found to be 32; in the data set with Staphylococcus aureus [7], 32; with Staphylococcus aureus [10], 8; with Staphylococcus aureus [12], 32; with Staphylococcus aureus [14], 8; with Staphylococcus aureus [15], 8. Besides, the Ratio in the data set on Staphylococcus aureus [16] came out at 8; in the data set with Staphylococcus aureus [18] it was 32. Further, the Activity result in the data set on HeLa [5] and with HeLa [6] was “Non-toxic” in each case.

Usually IC50 stands for the concentration needed to halve the response being measured. A high value points to weaker potency in that assay. Broadly, the MIC is the least concentration at which growth counts as inhibited. A lower MIC goes with inhibition by little substance.
